# Published values gathered from unrelated publications.
# Compare with care: the assays were run in different laboratories.
# Target: Homeodomain-interacting protein kinase 4 (HIPK4, Homo sapiens, UniProt Q8NE63)
# Sequence (Q8NE63 1-616, as in one of the studies): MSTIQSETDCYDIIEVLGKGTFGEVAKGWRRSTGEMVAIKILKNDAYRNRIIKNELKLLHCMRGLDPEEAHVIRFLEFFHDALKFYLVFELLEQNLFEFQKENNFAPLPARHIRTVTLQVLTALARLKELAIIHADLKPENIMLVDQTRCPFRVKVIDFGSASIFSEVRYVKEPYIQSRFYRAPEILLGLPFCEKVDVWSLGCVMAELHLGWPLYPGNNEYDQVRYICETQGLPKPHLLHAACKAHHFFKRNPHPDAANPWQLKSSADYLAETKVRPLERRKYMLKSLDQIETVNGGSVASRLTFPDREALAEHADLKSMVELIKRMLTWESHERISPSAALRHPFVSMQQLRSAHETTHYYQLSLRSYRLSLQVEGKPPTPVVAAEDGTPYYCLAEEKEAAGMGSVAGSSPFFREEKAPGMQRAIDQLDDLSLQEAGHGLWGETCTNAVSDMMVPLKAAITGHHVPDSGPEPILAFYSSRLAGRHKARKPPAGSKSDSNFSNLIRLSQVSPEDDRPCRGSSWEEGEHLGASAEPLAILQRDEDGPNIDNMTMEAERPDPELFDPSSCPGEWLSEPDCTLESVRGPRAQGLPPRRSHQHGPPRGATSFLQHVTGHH
Structure (SMILES),assay,conditions,endpoint,value
CCCCC(=O)Nc1ccc(-c2ccc3ncn(CCC)c(=O)c3c2)cn1,"binding, competition with immobilised ligand",0.5 µM,remaining binding,66%
CC#CC(=O)N1CCC[C@H]1c1nc(-c2ccc(C(=O)Nc3ccccn3)cc2)c2c(N)nccn12,"enzyme activity, inhibitor",1 µM,inhibition,0%
C[C@H]1CC[C@H](n2c3cnccc3c3cnc(Nc4ccc5c(n4)CCN(C(=O)CO)C5)nc32)CC1,"binding, competition with immobilised ligand",1 µM,remaining binding,56%
C#Cc1cc(-c2cc(Nc3nc(N[C@@H](C)c4ccc(F)cn4)ncc3Cl)n[nH]2)ccc1C=O,"enzyme activity, inhibitor",0.2 µM,inhibition,4.92%
CO[C@@H]1[C@H](N(C)C(=O)c2ccccc2)C[C@H]2O[C@]1(C)n1c3ccccc3c3c4c(c5c6ccccc6n2c5c31)C(=O)NC4,"enzyme activity, inhibitor",1 µM,inhibition,23%
C1=C/COCc2cc(ccc2OCCN2CCCC2)Nc2nccc(n2)-c2cccc(c2)COC/1,binding,0.1 µM,remaining binding,2.3%
CC(C)S(=O)(=O)c1ccc2nccc(Nc3ccc4sc(C5CCCC5)nc4c3)c2c1,"enzyme activity, inhibitor",1 µM,activity vs control,98%
CN1CCN(C(=O)c2ccc(NC(=O)Nc3ccc(N(C)c4ccnc(Nc5ccc(CS(C)(=O)=O)cc5)n4)cc3)cc2)CC1,"binding, competition with immobilised ligand",1 µM,remaining binding,74%
